In data set [1] the target is Epidermal growth factor receptor (Homo sapiens) (UniProt P00533). Put plainly: Inhibition of EGFR autophosphorylation at Ty1068 in human T24 cells at 1 uM followed by PDT and measured after 24 hrs by Western blot analysis. The class given is cell-based. (In general: A western blot detects proteins with antibodies after separation by electrophoresis.)
Data set [2] can be described thus: Drug uptake in human UM-UC-3 cells assessed as increase in gray value intensity at 500 nM after 48 hrs in presence of gleevec by Hoechst 33342 staining based fluorescence microscopy. The class given is ADME, cell-based. The note with it: umuc3, 24 h, 0.5 µM, in the assay text read “after 24 hrs” for “after 48 hrs”. The essentials:
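Cells plated at 100k per well, grown to 80% confluency, refreshed, then incubated 24 h with PS at 500 nM with or without Gleevec 5 µM. Washed twice with PBS, Hoechst 33342 added, imaged by fluorescence microscopy; grey value normalized to cell number, triplicate groups and images.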

Data set [3] is described as follows: Drug uptake in human UM-UC-3 cells xenografted in SCID mouse at 0.47 umol/kg formulated with 2% pluronic F-127 solution and measured at 24 hrs post injection by IVIS analysis. Format: ADME, cell-based, UMUC3. The following applies: in vivo. The method in brief:
(§1)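 SCID mice (3/group) bearing UMUC3 or T24 tumors of 4–5 mm injected with PS at 0.47 µmol/kg in Tween80 or Pluronic F-127. Tumor, liver and skin fluorescence followed by IVIS optical imaging (ex 675 nm, em 720) at several time points including 24 h.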

Data set [4] in a line: Drug uptake in human UM-UC-3 cells xenografted in SCID mouse at 0.47 umol/kg formulated with 1% tween 80 solution and measured at 24 hrs post injection by IVIS analysis. Format: ADME, cell-based, UMUC3. The note with it: in vivo. The essentials: as §1
In general terms: In xenograft studies the graft and the host belong to different species.

The nature of data set [5]: Drug uptake in human T24 cells xenografted in SCID mouse at 0.47 umol/kg formulated with 2% pluronic F-127 solution and measured at 24 hrs post injection by IVIS analysis. The class given is ADME, cell-based, T-24. The note with it: in vivo. The method in brief:
as §1

Data set [6] in a line: Drug uptake in human T24 cells xenografted in SCID mouse at 0.47 umol/kg formulated with 1% tween 80 solution and measured at 24 hrs post injection by IVIS analysis. Format: ADME, cell-based, T-24. The following applies: in vivo. The essentials: as §1
The test system of data set [7] is UMUC3. Put plainly: Anti-tumor activity against human UM-UC-3 cells xenografted in SCID mouse assessed as tumor necrosis at 0.47 umol/kg, iv in presence of 135 J/cm2 light irradiation at 24 hrs post injection and measured at 72 hrs post light exposure. Format: functional, organism-based.
Data set [8] is described as follows: Induction of singlet oxygen generation in oxygen-free toluene solution at 670 nm assessed as decay rate constant of triplet excited state by femtosecond transient absorption spectroscopy. Format: functional.
Data set [9] can be described thus: Induction of singlet oxygen generation in toluene solution in presence of oxygen at 670 nm assessed as decay rate constant of triplet excited state by femtosecond transient absorption spectroscopy. The class given is functional.
Data set [10] in a line: Induction of singlet oxygen generation in Ar-saturated toluene solution at 670 nm assessed as decay rate constant of triplet excited state by femtosecond transient absorption spectroscopy. Format: functional.
Data set [11] is described as follows: Induction of singlet oxygen generation in oxygen-saturated toluene solution at 670 nm assessed as decay rate constant of triplet excited state by femtosecond transient absorption spectroscopy. The class given is functional.
Data set [12] in a line: Induction of singlet oxygen generation assessed as energy transfer from the triplet chlorins to oxygen by femtosecond transient absorption spectroscopy. The class given is functional.
Data set [13] deals with UMUC3. As to the kind of experiment: Induction of apoptosis in human UM-UC-3 cells assessed as increase in necrotic cells at 1 uM in presence of light by Annexin V/propidium iodide-stining based flow cytometry. The class given is functional, cell-based. A general note: A flow cytometer gives signals particle by particle.
The test system of data set [14] is UMUC3. Put plainly: Induction of apoptosis in human UM-UC-3 cells assessed as increase in apoptotic cells at 1 uM in presence of light by Annexin V/propidium iodide-stining based flow cytometry. The class given is functional, cell-based.
Data set [15] has as its system T-24. As to the kind of experiment: Induction of apoptosis in human T24 cells assessed as increase in apoptotic cells at 100 nM in presence of light by Annexin V/propidium iodide-stining based flow cytometry. The class given is functional, cell-based.
Data set [16] has as its system T-24. Put plainly: Induction of apoptosis in human T24 cells assessed as increase in apoptotic cells at 1 uM in presence of light by Annexin V/propidium iodide-stining based flow cytometry. Format: functional, cell-based.
In data set [17] the test system is T-24. As to the kind of experiment: Induction of apoptosis in human T24 cells assessed as increase in necrotic cells at 1 uM in presence of light by Annexin V/propidium iodide-stining based flow cytometry. The class given is functional, cell-based.
Data set [18] deals with UMUC3. As to the kind of experiment: Induction of apoptosis in human UM-UC-3 cells assessed as increase in apoptotic cells at 100 nM in presence of light by Annexin V/propidium iodide-stining based flow cytometry. Format: functional, cell-based.
The test system of data set [19] is UMUC3. Put plainly: Induction of apoptosis in human UM-UC-3 cells assessed as increase in necrotic cells at 100 nM in presence of light by Annexin V/propidium iodide-stining based flow cytometry. The class given is functional, cell-based.
Data set [20] relates to UMUC3. As to the kind of experiment: Anti-tumor activity against human UM-UC-3 cells xenografted in SCID mouse assessed as tumor cure at 0.47 umol/kg, iv in presence of 135 J/cm2 light irradiation at 24 hrs post injection and measured at day 60. The class given is functional. The method in brief:
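UMUC-3 cells implanted in right flank of SCID mice; at 4–5 mm tumors, PS given i.v. at 0.47 µmol/kg. Tumors exposed to 665 nm light, 135 J/cm2 at 75 mW/cm2, 24 h post-injection. Tumor regrowth monitored daily; mice euthanized at >400 mm3; tumor-free status scored at day 60.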

Active and inactive are the calls of the source. The calls are words filed in the database; no cut-off is given here.

Epidermal growth factor receptor (Homo sapiens), sequence (P00533 whole entry): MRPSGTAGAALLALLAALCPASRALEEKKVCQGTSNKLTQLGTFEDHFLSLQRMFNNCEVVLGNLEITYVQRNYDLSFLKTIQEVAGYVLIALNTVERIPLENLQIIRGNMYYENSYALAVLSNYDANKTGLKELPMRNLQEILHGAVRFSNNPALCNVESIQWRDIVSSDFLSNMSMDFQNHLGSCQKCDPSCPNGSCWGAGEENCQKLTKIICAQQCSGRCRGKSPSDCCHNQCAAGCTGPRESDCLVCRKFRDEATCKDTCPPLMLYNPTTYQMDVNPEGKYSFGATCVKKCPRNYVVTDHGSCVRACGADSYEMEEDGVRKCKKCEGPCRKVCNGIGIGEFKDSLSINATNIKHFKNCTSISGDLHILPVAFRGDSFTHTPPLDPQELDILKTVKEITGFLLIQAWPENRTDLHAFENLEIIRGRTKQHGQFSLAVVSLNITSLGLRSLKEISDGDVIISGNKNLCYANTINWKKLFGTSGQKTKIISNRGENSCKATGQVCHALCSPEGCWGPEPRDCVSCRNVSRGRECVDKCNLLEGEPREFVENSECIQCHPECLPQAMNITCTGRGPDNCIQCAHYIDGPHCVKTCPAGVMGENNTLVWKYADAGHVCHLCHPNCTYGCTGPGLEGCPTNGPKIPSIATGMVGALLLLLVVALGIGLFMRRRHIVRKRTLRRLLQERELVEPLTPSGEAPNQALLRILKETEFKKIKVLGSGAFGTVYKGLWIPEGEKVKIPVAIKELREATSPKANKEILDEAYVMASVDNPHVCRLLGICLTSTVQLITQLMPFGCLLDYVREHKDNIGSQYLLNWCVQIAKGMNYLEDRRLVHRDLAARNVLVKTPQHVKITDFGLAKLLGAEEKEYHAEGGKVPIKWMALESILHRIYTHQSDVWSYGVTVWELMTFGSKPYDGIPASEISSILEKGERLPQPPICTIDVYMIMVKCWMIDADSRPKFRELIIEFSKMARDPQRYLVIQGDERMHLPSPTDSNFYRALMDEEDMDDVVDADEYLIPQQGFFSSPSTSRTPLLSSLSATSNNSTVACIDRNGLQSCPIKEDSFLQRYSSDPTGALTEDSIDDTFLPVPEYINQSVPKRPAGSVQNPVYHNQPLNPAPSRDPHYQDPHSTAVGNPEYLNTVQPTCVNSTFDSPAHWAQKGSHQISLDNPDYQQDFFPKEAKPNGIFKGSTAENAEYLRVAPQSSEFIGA

Consider `CCC1=C(C)c2cc3[nH]c(cc4nc(c5c6[nH]c(cc1n2)c(C)c6C(=O)C5)[C@@H](CCC(=O)NCc1cccc(I)c1)[C@@H]4C)c(C)c3C(C)OCc1cccc(C#Cc2cccc(Nc3ncnc4cc(OCCOC)c(OCCOC)cc34)c2)c1` (some centres not stated), for which the inhibition entry in [1] is “Active”. Also, the Drug uptake result in data set [2] is on record as “Not Active”; in data set [3] it was “Active”; in [4], “Active”; in data set [5], “Active”; in data set [6] it was “Active”. The result with UMUC3 [7] was inactive. Besides, the K came out at 4.27 ×10⁴ /s in data set [8]; 0.634 ×10⁶ /s in data set [9]; 4.27 ×10⁴ /s in data set [10]; 6.34 ×10⁵ /s in [11]; 3.17 ×10⁹ /M/s in [12].

With `CCC1=C(C)c2cc3[nH]c(cc4nc(c5c6[nH]c(cc1n2)c(C)c6C(=O)C5)[C@@H](CCC(=O)OC)[C@@H]4C)c(C)c3C(C)OCc1cccc(I)c1` (some centres not stated), the result in the data set with UMUC3 [13], with UMUC3 [14], in the data set with T-24 [16], in the data set with T-24 [17], in the data set with UMUC3 [18] and in the data set on UMUC3 [19] was Active. In addition, the result in the data set on T-24 [15] was inactive. Moreover, the inhibition entry in [1] was “inactive”. The Drug uptake entry in data set [2] was “Active”. Further, the Activity in the data set on UMUC3 [20] was 20%.
